What was measured:
[1] = molecular target: T1, Hemoglobin HbA (Homo sapiens) (UniProt P69905+P68871); test: Ability to right-shift the oxygen equilibrium curves (OECs) quantified by ability to increase in P50 at which Hb was 50% saturated with oxygen in the […] of the effector.; type: functional
[2] = molecular target: T1, Hemoglobin HbA (Homo sapiens); test: The Hill coefficient at 50% saturation (n50) in the presence of effector.; type: protein-complex assay
In short: (§1)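 Human whole blood; DMSO stock 200 mM, final 5 mM effector, DMSO-only control. Duplicate samples equilibrated ~10 min at 37 °C in tonometers against gas mixtures of 2.95%, 5.85% and 8.75% O2 with 5.8% CO2, balance N2. pO2 and sO2 read on blood gas analyzer and co-oximeter. P50 and n50 from nonlinear regression; ΔP50 = P50 effector − P50 control.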

[3] = molecular target: T1, Hemoglobin HbA (Homo sapiens); test: Ratio of […] (P50 control value with no effector present 5.0 mmHg, in case of DMSO is 4.7 mmHg ); type: functional
[4] = molecular target: T1, Hemoglobin HbA (Homo sapiens); test: Ability to right-shift the oxygen equilibrium curves (OECs) quantified by ability to increase in P50 at which Hb was 50% saturated with oxygen in the presence of the effector at the concentration of 5 mM.; type: functional; in short: as §1
[5] = molecular target: T1, Hemoglobin HbA (Homo sapiens); test: The Hill coefficient at 50% saturation (n50) between 40 and 60% oxygen saturation (n50 control value with no effector present, 2.7).; type: protein-complex assay
[6] = molecular target: T1, Hemoglobin HbA (Homo sapiens); test: The difference in the partial pressure of oxygen at 50% saturated Hb; type: functional; in short: as §1
[7] = molecular target: T1, Hemoglobin HbA (Homo sapiens); test: Oxygen pressure in mmHg at which Hb is 50% saturated with oxygen at 50-60 uM heme concentration and in the presence of 0.5 mM effector.; type: functional
[8] = molecular target: T1, Hemoglobin HbA (Homo sapiens); test: Ability to right-shift the oxygen equilibrium curves (OECs) quantified by ability to increase in P50 in whole blood analyses.; type: functional, tissue-based; in short: as §1
[9] = molecular target: T1, Hemoglobin HbA (Homo sapiens); test: Ability to right-shift the oxygen equilibrium curves (OECs) quantified by ability to increase in P50 at which Hb was 50% saturated with oxygen in the […] of the effector at the concentration of 5 mM.; type: functional; in short: as §1

T1 sequence (P68871 2-147 partner limits assumed): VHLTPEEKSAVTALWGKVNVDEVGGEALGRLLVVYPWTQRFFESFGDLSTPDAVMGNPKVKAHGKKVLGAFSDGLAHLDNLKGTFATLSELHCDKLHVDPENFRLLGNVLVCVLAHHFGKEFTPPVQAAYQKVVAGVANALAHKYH
T1 sequence (P69905 2-142 limits assumed): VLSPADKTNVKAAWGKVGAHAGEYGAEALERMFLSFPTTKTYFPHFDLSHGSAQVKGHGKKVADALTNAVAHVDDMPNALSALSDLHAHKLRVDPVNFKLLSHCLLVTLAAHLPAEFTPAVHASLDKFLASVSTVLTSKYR

| SMILES | P50e [1] [mmHg] | n50e [2] | P50e / P50c [3] | P50e [4] [mmHg] | Hill coefficient (n50) [5] | Delta P50 [6] | P50e [7] [mmHg] | P50c [8] [mmHg] | P50e [9] [mmHg] |
| --- | --- | --- | --- | --- | --- | --- | --- | --- | --- |
| Cc1cc(C)cc(NC(=O)Cc2ccc(OC3(C(=O)N[C@@H](CC(C)C)C(=O)O)CCCC3)cc2)c1 | 70.6 | 1.8 | 4.3 | 71.3 | 2.7 | 41.5 | 21.3 | 29.4 |  |
| CSCC[C@@H](NC(=O)C1(Oc2ccc(CC(=O)Nc3cc(C)cc(C)c3)cc2)CCCC1)C(=O)O | 44.8 | 2.1 | 1.9 | 45.5 | 2.8 | 20.6 | 9.5 | 24.5 |  |
| Cc1cc(C)cc(NC(=O)Cc2ccc(OC3(C(=O)N[C@@H](C(=O)O)C(C)C)CCCC3)cc2)c1 | 56.6 | 1.9 | 2.8 | 57.3 | 2.6 | 30.2 | 13.9 | 26.7 |  |
| Cc1cc(C)cc(NC(=O)Cc2ccc(OC3(C(=O)N[C@@H](C)C(=O)O)CCCC3)cc2)c1 | 42.8 | 2.1 | 2.1 | 46.2 | 2.7 | 17.6 | 10.5 | 26.8 |  |
| Cc1cc(C)cc(NC(=O)Cc2ccc(OC(C)(C)C(=O)O)cc2)c1 | 80 | 1.5 | 4.7 | 82.6 | 2.3 | 51.5 |  | 29.8 |  |
| Cc1cc(C)cc(NC(=O)Cc2ccc(OC3(C(=O)N[C@@H](CCCCNC(=O)OCc4ccccc4)C(=O)O)CCCC3)cc2)c1 | 39.5 | 2.1 | 5.9 | 45 | 2.4 | 14 | 29.5 | 28.3 |  |
| Cc1cc(C)cc(NC(=O)Cc2ccc(OC3(C(=O)N[C@H](CCC(=O)O)C(=O)O)CCCC3)cc2)c1 | 50.1 | 2 | 3.4 | 51.4 | 2.6 | 22.5 | 16.8 | 28.3 |  |
| Cc1cc(C)cc(NC(=O)Cc2ccc(OC3(C(=O)N[C@H](CCCCNC(=O)OCc4ccccc4)C(=O)O)CCCC3)cc2)c1 | 27.6 | 2.5 | 4.5 | 28.2 | 2.5 | 0.4 | 22.4 | 27.5 |  |
| Cc1cc(C)cc(NC(=O)Cc2ccc(OC3(C(=O)N[C@H](C)C(=O)O)CCCC3)cc2)c1 | 50.3 | 1.7 | 2.8 | 52.1 | 2.6 | 21.9 | 13.8 | 29.4 |  |
| Cc1cc(C)cc(NC(=O)Cc2ccc(OC3(C(=O)N[C@H](CCCCN)C(=O)O)CCCC3)cc2)c1 | 26.7 | 2.7 | 1.6 | 28.6 | 2.4 | -0.6 | 8.1 | 28.3 |  |
| Cc1cc(C)cc(NC(=O)Cc2ccc(OC3(C(=O)N[C@H](C(=O)O)C(C)C)CCCC3)cc2)c1 | 53.9 | 2 | 2.6 | 54.8 | 2.7 | 28.6 | 13 | 25.7 |  |
| Cc1cc(C)cc(NC(=O)Cc2ccc(OC3(C(=O)N[C@@H](C(=O)O)C(C)O)CCCC3)cc2)c1 (some centres not stated) | 39.7 | 2.2 | 2.9 | 41.1 | 2.6 | 12.9 | 14.3 | 27.5 |  |
| Cc1cc(C)cc(NC(=O)Cc2ccc(OC3(C(=O)N[C@@H](CCCCN)C(=O)O)CCCC3)cc2)c1 | 27.2 | 2.7 | 1.2 | 29 | 2.3 | -0.2 | 5.8 | 28.3 |  |
| CSCC[C@H](NC(=O)C1(Oc2ccc(CC(=O)Nc3cc(C)cc(C)c3)cc2)CCCC1)C(=O)O | 50.7 | 2.3 | 3.6 | 56.8 | 2.6 | 26.6 | 18.1 | 27.1 |  |
| Cc1cc(C)cc(NC(=O)Cc2ccc(OC3(C(=O)N4CCC[C@H]4C(=O)O)CCCC3)cc2)c1 | 41.1 | 2.3 | 2.7 | 42.5 | 2.7 | 17 | 13.5 | 24.8 |  |
| Cc1cc(C)cc(NC(=O)Cc2ccc(OC3(C(=O)O)CCCC3)cc2)c1 | 67.7 | 1.7 | 5.1 | 74.7 | 2.4 | 42.3 |  | 28.9 |  |
| Cc1cc(C)cc(NC(=O)Cc2ccc(OC3(C(=O)NCC(=O)O)CCCC3)cc2)c1 | 50 | 2.1 | 2.4 | 52.6 | 2.6 | 25.1 | 12 | 26.2 |  |
| CC[C@@H](C)[C@@H](NC(=O)C1(Oc2ccc(CC(=O)Nc3cc(C)cc(C)c3)cc2)CCCC1)C(=O)O | 38.9 | 2.3 | 2.5 | 40.6 | 2.6 | 13.2 | 12.3 | 26.5 |  |
| Cc1cc(C)cc(NC(=O)Cc2ccc(OC3(C(=O)N[C@H](CC(=O)O)C(=O)O)CCCC3)cc2)c1 | 50.2 | 1.9 | 3.2 | 55.3 | 2.6 | 26.6 | 16.1 | 26.2 |  |

The next lines start with the values.

| P50e [1] [mmHg] | n50e [2] | P50e / P50c [3] | P50e [4] [mmHg] | Hill coefficient (n50) [5] | Delta P50 [6] | P50e [7] [mmHg] | P50c [8] [mmHg] | P50e [9] [mmHg] | SMILES |
| --- | --- | --- | --- | --- | --- | --- | --- | --- | --- |
|  | 2.1 | 7.4 | 49.9 | 2.1 | 20 | 37.1 | 28.7 | 47.5 | Cc1cc(C)cc(NC(=O)Cc2ccc(OC3(C(=O)N[C@H](Cc4ccc5[nH]ccc5c4)C(=O)O)CCCC3)cc2)c1 |
| 48.1 | 1.9 | 1.7 | 49.8 | 2.6 | 20.3 | 8.2 | 28.7 |  | Cc1cc(C)cc(NC(=O)Cc2ccc(OC3(C(=O)N[C@H](Cc4ccccc4)C(=O)O)CCCC3)cc2)c1 |
| 47.2 | 2 | 7.4 | 48.8 | 2.3 | 20.2 | 37 | 27.9 |  | Cc1cc(C)cc(NC(=O)Cc2ccc(OC3(C(=O)N[C@@H](Cc4ccc5[nH]ccc5c4)C(=O)O)CCCC3)cc2)c1 |
| 31.1 | 2.1 | 2.3 | 34 | 2.6 | 5.4 | 11.2 | 27.1 |  | Cc1cc(C)cc(NC(=O)Cc2ccc(OC3(C(=O)N[C@H](CO)C(=O)O)CCCC3)cc2)c1 |
| 30.6 | 2.3 | 8.6 | 33.3 | 2.1 | 7.2 | 43 | 24.8 |  | Cc1cc(C)cc(NC(=O)Cc2ccc(OC3(C(=O)N[C@H](CSCc4ccccc4)C(=O)O)CCCC3)cc2)c1 |
| 41.9 | 2.3 | 1.9 | 42.6 | 2.6 | 15.2 | 9.4 | 27.1 |  | Cc1cc(C)cc(NC(=O)Cc2ccc(OC3(C(=O)N[C@H](CC(C)C)C(=O)O)CCCC3)cc2)c1 |
| 38.7 | 2.3 | 3.4 | 44.7 | 2.6 | 15.5 | 17.1 | 26.2 |  | Cc1cc(C)cc(NC(=O)Cc2ccc(OC3(C(=O)N[C@@H](CO)C(=O)O)CCCC3)cc2)c1 |
| 47 | 2 | 9.7 | 49 | 2.3 | 20.8 | 48.6 | 27.2 |  | Cc1cc(C)cc(NC(=O)Cc2ccc(OC3(C(=O)N[C@H](Cc4ccc(O)cc4)C(=O)O)CCCC3)cc2)c1 |
| 64.1 | 1.8 | 2.6 | 67.5 | 2.7 | 38.4 | 12.4 | 27.4 |  | Cc1cc(C)cc(NC(=O)Cc2ccc(OC3(C(=O)N[C@@H](Cc4ccccc4)C(=O)O)CCCC3)cc2)c1 |
